Drawing on ChEMBL document CHEMBL4706496, “Discovery of novel aminopiperidinyl amide CXCR4 modulators through virtual screening and rational drug design” (Eur J Med Chem, 2020), this text covers inhibition, EC and t1/2 for eight molecules.

One series concerns MDA-MB-231. In words: Antiinvasive activity against human MDA-MB-231 cells assessed as inhibition of cell migration at 100 nM incubated for 22 hrs by H and E staining based matrigel invasion assay. In kind it is functional. Summed up:
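MDA-MB-231 cells (DMEM, 10% FBS, penicillin/streptomycin) seeded on Matrigel in upper chamber with compound at 100 nM; 200 ng/mL CXCL12 in lower chamber as chemoattractant. Invaded cells at the Matrigel bottom fixed in methanol, H&E stained and counted to give percentage invasion.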

Series [1] concerns the target C-X-C chemokine receptor type 4 (Homo sapiens) (UniProt P61073). In words: Binding affinity to human CXCR4 in human MDA-MB-231 cells assessed as inhibition of CXCR4-targeted conjugate formation preincubated with compound followed by biotinylated-TN14003 addition and measured after 45 mins by competition based microscopic analysis. In kind it is cell-based. In outline:
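MDA-MB-231 cells in chamber slides preincubated with compound at 1, 10, 100 and 1000 nM. Then fixed in 4% formaldehyde, incubated with 50 nM biotinylated TN14003, and stained with streptavidin–rhodamine. Fluorescence imaged by microscopy and quantified. EC defined as the concentration blocking >50% of probe signal; IC50 obtained by curve fitting.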

In series [2] the test system is Mus musculus. In words: Antiinflammatory activity in JAZ 007850 J:NU mouse assessed as decrease in carrageenan-induced paw edema treated at 10 mg/kg, ip qd starting 30 min after carrageenan challenge measured after 74 hrs.
In series [3] the test system is Mus musculus. In words: Antiinflammatory activity in carrageenan-induced JAZ 007850 J:NU mouse model assessed as reduction in infiltration of CXCR-4 expressing cells at 10 mg/kg, ip qd measured after 74 hrs by immunohistochemistry assay. The series is classed as functional, organism-based. In outline: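 Carrageenan paw edema tissue (male nude mice, 10 mg/kg i.p. daily, harvested 74 h) formalin-fixed, paraffin-embedded, deparaffinized. Antigen retrieval by microwaving in 10 mM sodium citrate pH 6.0. Blocked with hydrogen peroxide, avidin/biotin and horse serum. Anti-CXCR4 antibody at 1:500 overnight at 4 °C, then biotinylated secondary and avidin-biotin complex. Developed with diaminobenzidine, hematoxylin counterstain; H&E sections also examined.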

Series [4] can be described thus: Stability in athymic nude-Foxn1 mouse serum measured upto 120 mins by HPLC method. The conditions noted are these: 2 h. The series is classed as ADME, cell-free. In outline: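 Blood from female athymic nude mice (7 weeks) taken from orbital venous sinus and spun at 13,000 rpm, 6 min, 4 °C. Supernatant mixed 4:1 with 10 mM aqueous compound solution (stock) and held at 36.6 °C. Samples at 0, 5, 15, 30, 60, 120 min passed through 10 kDa filter. Filtrate run on C18 HPLC, acetonitrile/water (0.1% TEA) 3:7, detection at 310 nm. Half-life from one-phase decay fit.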

Calls of active or inactive are those of the source.

Sequence of C-X-C chemokine receptor type 4 (Homo sapiens) (P61073 whole entry): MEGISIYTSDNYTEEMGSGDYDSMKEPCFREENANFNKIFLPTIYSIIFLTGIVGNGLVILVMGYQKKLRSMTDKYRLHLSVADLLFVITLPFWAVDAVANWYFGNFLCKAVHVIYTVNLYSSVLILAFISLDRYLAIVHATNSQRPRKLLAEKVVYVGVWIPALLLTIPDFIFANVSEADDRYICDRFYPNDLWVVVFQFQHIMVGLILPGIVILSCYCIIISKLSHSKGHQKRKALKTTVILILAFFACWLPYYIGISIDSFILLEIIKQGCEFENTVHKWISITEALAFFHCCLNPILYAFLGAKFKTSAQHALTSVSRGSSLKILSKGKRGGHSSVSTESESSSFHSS

Take `O=C(NCCc1c[nH]c2ccccc12)C1CCN(C(=O)Cc2nnc(O)c3ccccc23)CC1`: in the series with MDA-MB-231, the inhibition (as a rule, the percentage by which the read-out fell short of the control) is “inactive”. The EC in series [1] was 1000 nM.
For `NC(=O)C1CCN(Cc2ccc(NC(=O)CCc3c[nH]c4ccccc34)cc2)CC1` the same measures were “inactive” and 1000 nM.
In the case of `O=C(Nc1ccc2c(c1)OCO2)C1CCN(C(=O)NC2CCN(Cc3ccccc3)CC2)CC1`, in the series on MDA-MB-231, the inhibition at 0.1 µM was 9.3%. For the same molecule, the EC in series [1] was found to be 10 nM.
As for `C[C@@H](NC(=O)[C@@H](N)c1ccccc1)C(=O)N1CCN(C(=O)CCn2ccc3ccncc32)CC1`, in the series on MDA-MB-231, the inhibition at 0.1 µM was 15.7%. The EC in series [1] came to 100 nM.
The corresponding values for `O=C(CN1CCC(n2nnc(-c3cccs3)n2)CC1)Nc1ccc(Cn2cncn2)cc1` are 40.9% and 100 nM.
On to `N=C(N)NCCC[C@H](N)C(=O)NC1CCN(C(=O)CCn2ccc3ccncc32)CC1`, for which, in the series with MDA-MB-231, the inhibition at 0.1 µM was 78.5%. Besides, the inhibition entry in the series with Mus musculus [2] and in the series on Mus musculus [3] was “Active” in each case. Besides, the t1/2 in series [4] stood at 1.28 h. Moreover, the EC in series [1] stood at 1 nM.
For `C[C@H](C(=O)N[C@@H]1CCN(Cc2ccccc2)C1)N1CCC(C(=O)Nc2cc(O)ccc2Cl)CC1`, the inhibition result in the series on MDA-MB-231 was “inactive”. The EC in series [1] is more than 1000 nM.
In the case of `N[C@@H](C(=O)NC1CCN(C(=O)CCn2ccc3ccncc32)CC1)c1ccccc1`, the inhibition at 0.1 µM with MDA-MB-231 turned out to be 68.6%. Besides, in series [1], the EC was found to be 100 nM.
